Experimental data from ChEMBL document CHEMBL4680121, “Development of (4-methoxyphenyl)-1H-tetrazol-5-amine regioisomers as a new class of selective antitubercular agents” (Eur J Med Chem, 2020).

Legend:
Klebsiella pneumoniae = assay: Antibacterial activity against Klebsiella pneumoniae ATCC 10031 assessed as bacterial growth inhibition measured after 18 hrs by two-fold serial microdilution method; assay type: functional
How it was run: (§1)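 Two-fold serial broth microdilution in MH II medium following modified CLSI procedures. Compounds were dissolved in DMSO and diluted in medium to at most 1% solvent, tested from 0.03125 to 512 μg/ml. Final inoculum 10^6 CFU/ml. MIC was taken as the lowest concentration with no visible growth after 18 h at 35 °C.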

[1] = test system: Staphylococcus epidermidis; assay: Antibacterial activity against Staphylococcus epidermidis ATCC 12228 assessed as bacterial growth inhibition measured after 18 hrs by two-fold serial microdilution method; assay type: functional; how it was run: as §1
Escherichia coli = assay: Antibacterial activity against Escherichia coli ATCC 25922 assessed as bacterial growth inhibition measured after 18 hrs by two-fold serial microdilution method; assay type: functional; how it was run: as §1
[2] = test system: Mycobacterium tuberculosis; assay: Antitubercular activity against Mycobacterium tuberculosis H37Rv ATCC 25618 assessed as inhibition of microbial growth by classical test tube method; assay type: functional
How it was run: (§2)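 Classical test-tube serial dilution in Youmans' modified Proskauer–Beck liquid medium with 10% bovine serum. Inoculum came from 14-day-old cultures. Compounds were given as DMSO solutions (stock 10 mg/ml), diluted geometrically in medium to 3.1–100 µg/ml, and incubated at 37 °C. MIC is the minimum concentration inhibiting growth relative to a no-compound control.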

[3] = test system: Staphylococcus epidermidis; assay: Antibacterial activity against Staphylococcus epidermidis ATCC 35984/RP62A assessed as bacterial growth inhibition measured after 18 hrs by two-fold serial microdilution method; assay type: functional; how it was run: as §1
[4] = test system: Mycobacterium tuberculosis; assay: Antitubercular activity against Mycobacterium tuberculosis Spec.192 assessed as inhibition of microbial growth by classical test tube method; assay type: functional; how it was run: as §2
Pseudomonas aeruginosa [5] = assay: Antibacterial activity against Pseudomonas aeruginosa NCTC 6749 assessed as bacterial growth inhibition measured after 18 hrs by two-fold serial microdilution method; assay type: functional; how it was run: as §1
Pseudomonas aeruginosa [6] = assay: Antibacterial activity against Pseudomonas aeruginosa PAO1 assessed as bacterial growth inhibition measured after 18 hrs by two-fold serial microdilution method; assay type: functional; how it was run: as §1
Staphylococcus aureus [7] = assay: Antibacterial activity against Staphylococcus aureus ATCC 6538 assessed as bacterial growth inhibition measured after 18 hrs by two-fold serial microdilution method; assay type: functional; how it was run: as §1
[8] = test system: Staphylococcus epidermidis; assay: Antibacterial activity against Staphylococcus epidermidis ATCC 1457 assessed as bacterial growth inhibition measured after 18 hrs by two-fold serial microdilution method; assay type: functional; how it was run: as §1
Proteus vulgaris = assay: Antibacterial activity against Proteus vulgaris NCTC 4635 assessed as bacterial growth inhibition measured after 18 hrs by two-fold serial microdilution method; assay type: functional; how it was run: as §1
Staphylococcus aureus [9] = assay: Antibacterial activity against Staphylococcus aureus NCTC 4163 assessed as bacterial growth inhibition measured after 18 hrs by two-fold serial microdilution method; assay type: functional; how it was run: as §1
Mycobacterium avium = assay: Antimycobacterial activity against Mycobacterium avium assessed as inhibition of microbial growth incubated for 1 week by MABA method; assay type: functional; conditions: 168 h, time 1 weeks
How it was run: (§3)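 Microplate Alamar Blue assay in Middlebrook 7H9 broth with 10% OADC. Inoculum from fresh LJ culture was adjusted to McFarland 1 and diluted 1:20. DMSO stocks were two-fold serially diluted to final 0.125–512 µg/ml, with growth and sterile controls. Plates ran 1 week at 37 °C, then Alamar blue was added for 24 h. MIC is the lowest concentration preventing the blue-to-pink change.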

[10] = test system: Mycolicibacterium fortuitum; assay: Antibacterial activity against Mycobacterium fortuitum assessed as inhibition of microbial growth incubated for 1 week by MABA method; assay type: functional; conditions: 168 h, time 1 weeks
How it was run: (§4)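 Microplate Alamar Blue assay using two-fold serial microdilution in Middlebrook 7H9 broth with 10% OADC, compounds 0.125–512 µg/ml from DMSO stocks. Inoculum came from fresh LJ culture, was adjusted to McFarland 1 and diluted 1:20. Plates were incubated 1 week at 37 °C, Alamar blue was added and plates were re-incubated 24 h. MIC was the lowest concentration preventing the blue-to-pink change. Each plate carried growth and sterile controls.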

[11] = test system: Mycobacterium scrofulaceum; assay: Antibacterial activity against Mycobacterium scrofulaceum assessed as inhibition of microbial growth incubated for 1 week by MABA method; assay type: functional; conditions: 168 h, time 1 weeks; how it was run: as §4
V79 [12] = assay: Cytotoxicity against Chinese Hamster V79 cells assessed as reduction in cell viability measured after 72 hrs by MTT assay; assay type: cell-based; conditions: Cricetulus griseus, V79, 72 h
How it was run: (§5)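 MTT viability assay on cells grown in DMEM with 10% heat-inactivated FBS, penicillin/streptomycin and 20 mM HEPES at 37 °C/5% CO2. Cells were seeded at 1×10^4 per well and allowed to adhere for 24 h, then the medium was refreshed. Compounds were added at 20–140 μM for 72 h at 37 °C, followed by MTT (0.5 mg/mL in serum-free medium) for 4 h. Untreated cells served as control. IC50 is the concentration giving 50% growth inhibition versus control.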

[13] = test system: Mycobacterium tuberculosis; assay: Antitubercular activity against Mycobacterium tuberculosis H37Rv ATCC 25618 assessed as inhibition of microbial growth incubated for 1 week by MABA method; assay type: functional; conditions: H37Rv ATCC 25618, 168 h, time 1 weeks; how it was run: as §3
Mycobacterium xenopi = assay: Antibacterial activity against Mycobacterium xenopi assessed as inhibition of microbial growth incubated for 1 week by MABA method; assay type: functional; conditions: 168 h, time 1 weeks; how it was run: as §4
[14] = test system: Mycobacterium intracellulare; assay: Antimycobacterial activity against Mycobacterium intracellulare assessed as inhibition of microbial growth incubated for 1 week by MABA method; assay type: functional; conditions: 168 h, time 1 weeks; how it was run: as §4
Mycobacterium kansasii = assay: Antibacterial activity against Mycobacterium kansasii assessed as inhibition of microbial growth incubated for 1 week by MABA method; assay type: functional; conditions: 168 h, time 1 weeks; how it was run: as §4
V79 [15] = assay: Cytotoxicity against Chinese Hamster V79 cells assessed as reduction in cell viability at 100 uM measured after 72 hrs by MTT assay; assay type: cell-based, Cricetulus griseus; conditions: v79, 72 h; how it was run: as §5
HaCaT [16] = assay: Cytotoxicity against human HaCaT cells assessed as reduction in cell viability measured after 72 hrs by MTT assay; assay type: cell-based; how it was run: as §5
HaCaT [17] = assay: Cytotoxicity against human HaCaT cells assessed as reduction in cell viability at 100 uM measured after 72 hrs by MTT assay; assay type: cell-based; how it was run: as §5
[18] = test system: Mycobacterium tuberculosis; assay: Antitubercular activity against Mycobacterium tuberculosis Spec.192 assessed as inhibition of microbial growth incubated for 1 week by MABA method; assay type: functional; conditions: Mycobacterium tuberculosis, 192, 168 h; time 1 weeks; how it was run: as §3

Structure (SMILES)	MIC (Klebsiella pneumoniae)	MIC [1]	MIC (Escherichia coli)	MIC [2]	MIC [3]	MIC [4]	MIC (Pseudomonas aeruginosa [5])	MIC (Pseudomonas aeruginosa [6])	MIC (Staphylococcus aureus [7])	MIC [8]	MIC (Proteus vulgaris)	MIC (Staphylococcus aureus [9])	also measured
COc1ccc(NC(S)=Nc2ccc(F)cc2)cc1	> 256 µg/mL	> 256 µg/mL	> 256 µg/mL	50 µg/mL	> 256 µg/mL	100 µg/mL	> 256 µg/mL	> 256 µg/mL	> 256 µg/mL	> 256 µg/mL	> 256 µg/mL	> 256 µg/mL	–
COc1ccc(NC(=S)Nc2cccc(Cl)c2)cc1	> 256 µg/mL	> 256 µg/mL	> 256 µg/mL	100 µg/mL	> 256 µg/mL	100 µg/mL	> 256 µg/mL	> 256 µg/mL	> 256 µg/mL	> 256 µg/mL	> 256 µg/mL	> 256 µg/mL	–
COc1ccc(NC(=S)Nc2ccc(Cl)cc2)cc1	> 256 µg/mL	> 256 µg/mL	> 256 µg/mL	50 µg/mL	> 256 µg/mL	50 µg/mL	> 256 µg/mL	> 256 µg/mL	> 256 µg/mL	> 256 µg/mL	> 256 µg/mL	> 256 µg/mL	–
COc1ccc(NC(=S)Nc2cccc(Br)c2)cc1	> 256 µg/mL	> 256 µg/mL	> 256 µg/mL	50 µg/mL	> 256 µg/mL	50 µg/mL	> 256 µg/mL	> 256 µg/mL	> 256 µg/mL	> 256 µg/mL	> 256 µg/mL	> 256 µg/mL	–
COc1ccc(NC(=S)Nc2ccccc2Br)cc1	> 256 µg/mL	> 256 µg/mL	> 256 µg/mL	50 µg/mL	> 256 µg/mL	50 µg/mL	> 256 µg/mL	> 256 µg/mL	> 256 µg/mL	> 256 µg/mL	> 256 µg/mL	> 256 µg/mL	–
COc1ccc(NC(=S)Nc2ccc(Br)cc2)cc1	> 256 µg/mL	> 256 µg/mL	> 256 µg/mL	25 µg/mL	> 256 µg/mL	25 µg/mL	> 256 µg/mL	> 256 µg/mL	> 256 µg/mL	> 256 µg/mL	> 256 µg/mL	> 256 µg/mL	–
COc1ccc(NC(=S)Nc2ccccc2Cl)cc1	> 256 µg/mL	> 256 µg/mL	> 256 µg/mL	25 µg/mL	> 256 µg/mL	25 µg/mL	> 256 µg/mL	> 256 µg/mL	> 256 µg/mL	> 256 µg/mL	> 256 µg/mL	> 256 µg/mL	–
COc1ccc(Nc2nnnn2-c2ccc(Br)cc2)cc1	> 256 µg/mL	> 256 µg/mL	> 256 µg/mL	–	> 256 µg/mL	–	> 256 µg/mL	> 256 µg/mL	> 256 µg/mL	> 256 µg/mL	> 256 µg/mL	> 256 µg/mL	MIC (Mycobacterium avium): > 512 µg/mL; MIC [10]: > 512 µg/mL; MIC [11]: 256 µg/mL; IC50 (V79 [12]): 125 µM; MIC [13]: 16 µg/mL; MIC (Mycobacterium xenopi): 512 µg/mL; MIC [14]: 256 µg/mL; MIC (Mycobacterium kansasii): 512 µg/mL; Activity (V79 [15]): Non-Toxic; IC50 (HaCaT [16]): 103 µM; Activity (HaCaT [17]): Non-Toxic; MIC [18]: 16 µg/mL
COc1ccc(NC(=S)Nc2cccc(F)c2)cc1	> 256 µg/mL	> 256 µg/mL	> 256 µg/mL	50 µg/mL	> 256 µg/mL	100 µg/mL	> 256 µg/mL	> 256 µg/mL	> 256 µg/mL	> 256 µg/mL	> 256 µg/mL	> 256 µg/mL	–
COc1ccc(NC(=S)Nc2ccccc2F)cc1	> 256 µg/mL	> 256 µg/mL	> 256 µg/mL	50 µg/mL	> 256 µg/mL	50 µg/mL	> 256 µg/mL	> 256 µg/mL	> 256 µg/mL	> 256 µg/mL	> 256 µg/mL	> 256 µg/mL	–
CC[C@@H](CO)NCCN[C@@H](CC)CO [ETHAMBUTOL]	–	–	–	< 3.1 µg/mL	–	< 3.1 µg/mL	–	–	–	–	–	–	MIC [13]: 2 µg/mL; MIC [18]: 2 µg/mL
